Assays:
[1] = molecular target: T1, Tyrosyl-DNA phosphodiesterase 1 (Homo sapiens, UniProt Q9NUW8)
[2] = molecular target: T1, Tyrosyl-DNA phosphodiesterase 1; assay: Reversal of Tdp1-mediated drug resistance in human MCF7 cells assessed as camptothecin CC50 at 5 uM measured after 72 hrs by MTT assay (reference value: 1430 +/- 430 nM); format: cell-based
Procedure, shortened: (§1)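 MCF-7 cells, about 2000 per well, were pre-incubated for 24 h at 37 °C in IMDM (5% CO₂). They were then given graded camptothecin concentrations together with a fixed 5 μM coumarin. After 72 h, viable cells were measured by MTT. Camptothecin CC50 was estimated with and without the coumarin.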

[3] = Cytotoxicity against human MCF7 cells expressing Tdp1 assessed as reduction in cell viability up to 100 uM measured after 72 hrs by MTT assay; format: toxicity, cell-based; details: mcf7, 72 h
Procedure, shortened: (§2)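 MCF-7 mammary adenocarcinoma cells, about 2000 per well, were pre-incubated for 24 h at 37 °C in IMDM (5% CO₂). They were then exposed to the coumarins over a dose series up to 100 μM. After 72 h, live cells were quantified by colorimetric MTT test. CC50 was read from the dose-response curve.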

[4] = Cytotoxicity against human RPMI8226 cells expressing low levels of Tdp1 assessed as reduction in cell viability up to 100 uM measured after 72 hrs by MTT assay; format: toxicity, cell-based; details: rpmi-8226, 72 h
Procedure, shortened: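 RPMI 8226 human myeloma cells were seeded at about 2000 per well and treated with the coumarins. They were incubated at 37 °C in RPMI 1640 medium (5% CO₂). Viability was measured by MTT.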

[5] = Cytotoxicity against human MCF7 cells expressing Tdp1 assessed as reduction in cell viability measured after 72 hrs by MTT assay; format: toxicity, cell-based; details: for Activity: mcf7, 72 h
Procedure, shortened: as §2

[6] = molecular target: T1, Tyrosyl-DNA phosphodiesterase 1; assay: Reversal of Tdp1-mediated drug resistance in human MCF7 cells assessed as fold reduction in camptothecin CC50 at 5 uM measured after 72 hrs by MTT assay relative to camptothecin alone; format: cell-based
Procedure, shortened: as §1

T1 sequence (Q9NUW8 whole entry): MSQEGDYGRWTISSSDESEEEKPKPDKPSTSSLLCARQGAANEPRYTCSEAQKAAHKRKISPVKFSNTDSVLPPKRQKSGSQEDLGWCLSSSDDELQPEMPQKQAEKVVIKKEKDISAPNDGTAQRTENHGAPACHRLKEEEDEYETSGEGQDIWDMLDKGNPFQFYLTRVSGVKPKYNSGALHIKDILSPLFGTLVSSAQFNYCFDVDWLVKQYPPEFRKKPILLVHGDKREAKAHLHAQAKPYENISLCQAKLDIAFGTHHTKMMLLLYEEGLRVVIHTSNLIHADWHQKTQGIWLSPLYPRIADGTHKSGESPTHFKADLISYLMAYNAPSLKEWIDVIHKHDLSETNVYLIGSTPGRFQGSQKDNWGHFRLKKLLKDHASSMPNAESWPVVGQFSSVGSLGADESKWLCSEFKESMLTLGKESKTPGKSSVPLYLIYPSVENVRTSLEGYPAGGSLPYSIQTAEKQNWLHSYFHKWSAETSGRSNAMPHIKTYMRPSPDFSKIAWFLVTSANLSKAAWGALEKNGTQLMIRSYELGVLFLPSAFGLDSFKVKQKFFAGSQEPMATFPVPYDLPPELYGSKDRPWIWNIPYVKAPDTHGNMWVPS

Row | Structure (SMILES) | IC50 [1] | CC50 [2] | Activity [3] | Activity [4] | Activity [5] | fold change (FC) [6] | CC50 at 72 h ([5]; MCF7 cells expressing Tdp1)
1 | COc1cccc(COc2ccc3c(C)cc(=O)oc3c2)c1 | > 10000 nM | – | – | – | – | – | –
2 | CC1(C)[C@H]2CC=C(COc3ccc4c5c(c(=O)oc4c3)CCC5)[C@@H]1C2 | 1370 nM | 330 nM | Non-Toxic | – | – | – | –
3 | Cc1cc(=O)oc2cc(OCC3=CC[C@H]4C[C@@H]3C4(C)C)ccc12 | 1560 nM | 340 nM | – | Non-Toxic | Toxic | – | –
4 | COc1cc(COc2ccc3c4c(c(=O)oc3c2)CCCC4)cc(OC)c1OC | > 10000 nM | – | – | – | – | – | –
5 | CC1(C)[C@H]2CC=C(COc3ccc4c5c(c(=O)oc4c3)CCCC5)[C@@H]1C2 | 1230 nM | – | Non-Toxic | – | – | – | –
6 | COc1cc(COc2ccc3c(C)cc(=O)oc3c2)cc(OC)c1OC | > 10000 nM | – | – | – | – | – | –
7 | CC1(C)[C@H]2CC=C(CCOc3ccc4c5c(c(=O)oc4c3)CCCC5)[C@@H]1C2 | 1450 nM | 2300 nM | – | – | Dose-dependent effect | – | –
8 | COc1cc(COc2ccc3c4c(c(=O)oc3c2)CCC4)cc(OC)c1OC | > 10000 nM | – | – | – | – | – | –
9 | Cc1cc(=O)oc2cc(OCC3=CC[C@@H]4C[C@H]3C4(C)C)ccc12 | 4310 nM | 320 nM | – | Non-Toxic | Toxic | – | –
10 | COc1cccc(COc2ccc3c4c(c(=O)oc3c2)CCCC4)c1 | 4930 nM | – | – | – | – | – | –
11 | CC1(C)[C@H]2CC=C(CCOc3ccc4c5c(c(=O)oc4c3)CCC5)[C@@H]1C2 | 1090 nM | – | – | – | Dose-dependent effect | – | –
12 | CC1(C)[C@@H]2CC=C(COc3ccc4c5c(c(=O)oc4c3)CCC5)[C@H]1C2 | 675 nM | 180 nM | – | Non-Toxic | – | 8 | > 100000 nM
13 | CC1(C)[C@@H]2CC=C(COc3ccc4c5c(c(=O)oc4c3)CCCC5)[C@H]1C2 | 1200 nM | 410 nM | Non-Toxic | Non-Toxic | – | – | –
